Reference: ChEMBL document CHEMBL3862029, “Discovery of 8-Membered Ring Sulfonamides as Inhibitors of Oncogenic Mutant Isocitrate Dehydrogenase 1” (ACS Med Chem Lett, 2016)
≈ marks a conversion by molar mass, not a printed value. Calls of active or inactive are those of the source. No cut-off for these calls is given here.

How the values were obtained:
[1] = tested on: Isocitrate dehydrogenase [NADP] cytoplasmic (Homo sapiens), O75874 [R132H]; assay: Inhibition of human C-terminal His8-tagged IDH1-R132H mutant expressed in Escherichia coli Rosetta cells assessed as inhibition of ketoreductase activity measured as NADPH consumption preincubated for 60 mins followed by addition of NADPH and alpha-KG as substrate measured after 50 mins using Mg2+ as cofactor in presence of tween-20 detergent by resazurin/diaphorase-coupled fluorescence analysis
Outline: (§1)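 IDH1-R132H–Mg2+ ketoreductase assay reading NADPH consumption through a diaphorase-coupled fluorescence reaction. Buffer contained 0.01% Tween 20 against aggregation. Primary screen at 15 μM in duplicate, with positives set at ≥60% inhibition in both replicates. Retests were in 8-point dose.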

[2] = molecular target: T1, Isocitrate dehydrogenase [NADP] cytoplasmic (Homo sapiens, UniProt O75874, R132H); assay: Inhibition of human C-terminal His8-tagged IDH1-R132H mutant expressed in Escherichia coli Rosetta assessed as inhibition of ketoreductase activity by measuring NADPH consumption preincubated for 60 mins followed by addition of alpha-KG as substrate measured after 50 mins in presence of NADPH and Mg2+ by resazurin based diaphorase-coupled fluorescence assay; outline: as §1
Target sequence in this assay (O75874 2-414 R132H limits assumed): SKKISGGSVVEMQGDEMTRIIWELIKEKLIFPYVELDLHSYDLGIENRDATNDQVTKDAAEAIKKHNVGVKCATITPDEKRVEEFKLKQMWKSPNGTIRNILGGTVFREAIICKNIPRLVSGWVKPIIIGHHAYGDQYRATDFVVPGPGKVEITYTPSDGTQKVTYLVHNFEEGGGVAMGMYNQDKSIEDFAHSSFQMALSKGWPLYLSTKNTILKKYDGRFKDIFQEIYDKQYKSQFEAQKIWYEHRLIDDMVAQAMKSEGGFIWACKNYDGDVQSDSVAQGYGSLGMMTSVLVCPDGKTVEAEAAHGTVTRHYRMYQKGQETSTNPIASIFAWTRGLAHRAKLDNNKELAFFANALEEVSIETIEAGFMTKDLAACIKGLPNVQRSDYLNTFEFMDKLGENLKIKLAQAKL

[3] = molecular target: Isocitrate dehydrogenase [NADP] cytoplasmic (Homo sapiens, UniProt O75874, R132C); assay: Inhibition of human C-terminal His8-tagged IDH1-R132C mutant expressed in Escherichia coli Rosetta assessed as inhibition of ketoreductase activity by measuring NADPH consumption preincubated for 10 mins followed by addition of NADPH and alpha-KG as substrate by fluorescence method
[4] = molecular target: Isocitrate dehydrogenase [NADP] cytoplasmic (Homo sapiens, UniProt O75874); assay: Inhibition of wild type human C-terminal His8-tagged IDH1 expressed in Escherichia coli Rosetta cells assessed as reduction in isocitrate to alpha-KG conversion preincubated for 15 mins followed by substrate addition in presence of NADP+ by resazurin based diaphorase-coupled fluorescence assay
Outline: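 Wild-type IDH1 activity read as NADPH production from NADP+ and isocitrate, through a diaphorase-coupled fluorescence reaction analogous to the primary screen.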

[5] = tested on: Isocitrate dehydrogenase [NADP] cytoplasmic (Homo sapiens), O75874 [R132H]; assay: Inhibition of human C-terminal His8-tagged IDH1-R132H mutant expressed in Escherichia coli Rosetta cells assessed as change in melting temperature at 5 uM measured over 20 mins using SYPRO orange dye by DSF analysis
Outline: (§2)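 Differential scanning fluorimetry of recombinant enzyme, giving melting temperature shift with compound present. Mean of 3 independent experiments, each with 7 replicates.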

[6] = tested on: Isocitrate dehydrogenase [NADP] cytoplasmic (Homo sapiens), O75874 [R132C]; assay: Inhibition of human C-terminal His8-tagged IDH1-R132C mutant expressed in Escherichia coli Rosetta cells assessed as change in melting temperature at 5 uM measured over 20 mins using SYPRO orange dye by DSF analysis; outline: as §2
[7] = tested on: Isocitrate dehydrogenase [NADP] cytoplasmic (Homo sapiens), O75874 [R132H]; assay: (§3) Inhibition of IDH1-R132H mutant (unknown origin) expressed in human HA1EM cells assessed as suppression of R-2HG secretion measured after 72 hrs by LC-MS/MS analysis; type: cell-based
Outline: (§4)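 HA1E-M cells (HEK-293 derivative) engineered to overexpress IDH1-R132H and release R-2HG into growth media. Compound treatment for 72 h, then R-2HG in conditioned media measured by LC-MS. Values normalized to DMSO-treated controls; EC50 from three independent experiments, each run in triplicate.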

[8] = molecular target: T1, Isocitrate dehydrogenase [NADP] cytoplasmic; assay: as §3; type: cell-based; outline: as §4
Target sequence in this assay (O75874 whole entry R132H): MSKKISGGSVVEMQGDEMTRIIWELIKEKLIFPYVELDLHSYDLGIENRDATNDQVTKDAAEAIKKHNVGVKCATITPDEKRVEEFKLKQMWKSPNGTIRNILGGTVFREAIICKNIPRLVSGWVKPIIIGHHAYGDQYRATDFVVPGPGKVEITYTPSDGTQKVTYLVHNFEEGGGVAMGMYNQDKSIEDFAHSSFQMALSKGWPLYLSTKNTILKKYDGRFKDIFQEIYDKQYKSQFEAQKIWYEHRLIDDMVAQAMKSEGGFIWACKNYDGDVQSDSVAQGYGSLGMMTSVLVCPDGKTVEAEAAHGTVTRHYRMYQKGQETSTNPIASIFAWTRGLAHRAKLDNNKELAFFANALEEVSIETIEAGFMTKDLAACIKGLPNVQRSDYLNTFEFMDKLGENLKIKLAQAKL

[9] = tested on: Isocitrate dehydrogenase [NADP] cytoplasmic (Homo sapiens), O75874 [R132H]; assay: Competitive inhibition of recombinant human C-terminal His8-tagged IDH1-R132H mutant expressed in Escherichia coli Rosetta cells assessed as inhibition of ketoreductase activity by measuring NADPH consumption preincubated for 10 mins followed by addition of NADPH and varying levels of alpha-KG as substrate in presence of constant Mg2+ concentration by fluorescence method
[10] = tested on: Isocitrate dehydrogenase [NADP] cytoplasmic (Homo sapiens), O75874 [R132H]; assay: Competitive inhibition of recombinant human C-terminal His8-tagged IDH1-R132H mutant expressed in Escherichia coli Rosetta cells assessed as inhibition of ketoreductase activity by measuring NADPH consumption preincubated for 10 mins followed by addition of NADPH and alpha-KG as substrate in presence of varying levels of Mg2+ concentration by fluorescence method
[11] = Thermodynamic solubility of the compound in PBS at 100 uM and pH 7.4 measured after 18 hrs by UPLC-MS analysis; type: physicochemical; settings: read-out: Therm_solubility
[12] = Octanol-phosphate buffer partition coefficient, log D of compound at pH 7.4 at 67 uM; type: physicochemical
[13] = Half life in mouse liver microsomes at 1 uM by LC-MS/MS analysis; type: ADME
[14] = Half life in human liver microsomes at 1 uM by LC-MS/MS analysis; type: ADME
[15] = Protein binding in mouse plasma at 5 uM measured after 5 hrs by rapid equilibrium dialysis method; type: ADME, cell-free; settings: read-out: PPB (converted)
[16] = Protein binding in human plasma at 5 uM measured after 5 hrs by rapid equilibrium dialysis method; type: ADME, cell-free; settings: read-out: PPB (converted)
[17] = Cytotoxicity against human HA1EM cells assessed as decrease in intracellular ATP levels up to 10 uM measured after 72 hrs by CellTiter-Glo assay; type: toxicity, cell-based
Outline: (§5)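 IDH1-R132H-overexpressing HA1E-M cells treated for 72 h. After media harvest, viability assessed by morphology and ATP levels. Values are normalized to DMSO controls, mean ± SD of three independent experiments each run in triplicate.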

[18] = Cytotoxicity against human HA1EM cells assessed as decrease in intracellular ATP levels at >10 uM measured after 72 hrs by CellTiter-Glo assay; type: toxicity, cell-based; outline: as §5
[19] = Cytotoxicity against human THP1 cells assessed as decrease in intracellular ATP levels up to 10 uM measured after 72 hrs by CellTiter-Glo assay; type: toxicity, cell-based; settings: thp-1, 72 h
[20] = tested on: Isocitrate dehydrogenase [NADP] cytoplasmic (Homo sapiens), O75874 [R132H]; assay: Inhibition of human C-terminal His8-tagged IDH1-R132H mutant expressed in Escherichia coli Rosetta cells assessed as inhibition of ketoreductase activity measured as NADPH consumption preincubated for 60 mins followed by addition of NADPH and alpha-KG as substrate measured after 50 mins using Mg2+ …
[21] = tested on: Isocitrate dehydrogenase [NADP] cytoplasmic (Homo sapiens), O75874 [R132H]; assay: Inhibition of human C-terminal His8-tagged IDH1-R132H mutant expressed in Escherichia coli Rosetta assessed as inhibition of ketoreductase activity by measuring NADPH consumption preincubated for 20 mins followed by addition of NADPH and alpha-KG as substrate in presence of Mg2+ by spectrophotometric method
Outline: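 Orthogonal confirmation assay: IDH1-R132H ketoreductase activity with NADPH detected by absorbance. Positives retested in 8-point dose.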

[22] = tested on: Isocitrate dehydrogenase [NADP] cytoplasmic (Homo sapiens), O75874 [R132H]; assay: Inhibition of human C-terminal His8-tagged IDH1-R132H mutant expressed in Escherichia coli Rosetta assessed as inhibition of ketoreductase activity by measuring NADPH consumption preincubated for 10 mins followed by addition of NADPH and alpha-KG as substrate by fluorescence method
Outline: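 Purified IDH1-R132H incubated with α-KG and NADPH; direct kinetic read of falling NADPH fluorescence, run in dose. Enzyme concentration kept below that of the screening assays so inhibitor stays far above enzyme. IC50 values are geometric means of at least three independent experiments.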

[23] = Cytotoxicity against human THP1 cells assessed as decrease in intracellular ATP levels at >10 uM measured after 72 hrs by CellTiter-Glo assay; type: toxicity, cell-based; settings: thp-1, 72 h
[24] = Cytotoxicity against human U937 cells assessed as decrease in intracellular ATP levels up to 10 uM measured after 72 hrs by CellTiter-Glo assay; type: toxicity, cell-based; settings: u-937, 72 h
[25] = Cytotoxicity against human U937 cells assessed as decrease in intracellular ATP levels at >10 uM measured after 72 hrs by CellTiter-Glo assay; type: toxicity, cell-based; settings: u-937, 72 h
[26] = molecular target: Isocitrate dehydrogenase [NADP], mitochondrial (Homo sapiens) (UniProt P48735); assay: Inhibition of human C-terminal FLAG-tagged IDH2-R140Q mutant (1 to 452 residues) expressed in baculovirus infeceted sf9 cells assessed as inhibition of ketoreductase activity preincubated for 10 mins followed by addition of NADPH and alpha-KG as substrate by fluorescence method

Isocitrate dehydrogenase [NADP] cytoplasmic (Homo sapiens), O75874 [R132H], sequence (O75874 whole entry R132H): as above
Isocitrate dehydrogenase [NADP] cytoplasmic (Homo sapiens, UniProt O75874, R132C), sequence (O75874 2-414 R132C limits assumed): as the sequence (O75874 2-414 R132H limits assumed) above, with H131C counted along it
Isocitrate dehydrogenase [NADP] cytoplasmic (Homo sapiens), O75874 [R132C], sequence (O75874 whole entry R132C): as the sequence (O75874 whole entry R132H) above, with H132C counted along it
Isocitrate dehydrogenase [NADP] cytoplasmic (Homo sapiens, UniProt O75874), sequence (O75874 whole entry): as the sequence (O75874 whole entry R132H) above, with H132R counted along it

C[C@@H]1CN([C@@H](C)CO)S(=O)(=O)c2ccc(C#Cc3cccc(F)c3)cc2O[C@H]1CN(C)C(=O)NC1CCCCC1
inhibition [1]: Active | IC50 [2]: 50 to 57 nM | IC50 [3]: 2500 nM | IC50 [4]: > 20000 nM | ΔTm [5]: 3.7 °C | ΔTm [6]: 1.4 °C | inhibition [7]: Dose-dependent effect | EC50 [8]: 300 nM | inhibition [9]: Active | inhibition [10]: Active | solubility thermodynamic at 18 h, 100 µM [11]: 5 µM (≈ 2.86 µg/mL) | logD at 67 µM [12]: 5.19 | half-life at 1 µM [13]: 42 s | half-life at 1 µM [14]: 42 s | fraction unbound at 5 h, 5 µM [15]: 0.037 | fraction unbound at 5 h, 5 µM [16]: 0.005 | Activity [17]: Non-Toxic | Activity [18]: Toxic | Activity [19]: Non-Toxic | inhibition [20]: Active | inhibition [21]: Active | inhibition [22]: Active | Activity [23]: Toxic | Activity [24]: Non-Toxic | Activity [25]: Toxic | IC50 [26]: > 20000 nM
